Bioassay records: PubChem, Broad Institute
aSyn 5UTR inh = MLPCN primary screen, SNCA 5' untranslated region | alpha-synuclein 5'UTR reporter, inhibitor activity | 300,000 tested, 0.82% active | inhibition, % (tested at 7.5 µM); in the data active = inhibition above about 60%; inconclusive = no clear call, values can overlap the other calls;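 note: H4 neuroglioblastoma cells stably carrying SNCA 5'UTR luciferase fusion; 0% = DMSO wells and 100% = positive control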
FN deposit inh = fibronectin deposition inhibition; AH1F fibroblasts, Alexa488-fibronectin deposition fluorescence, overnight; inhibition, % at 12.6 µM; 350,000 tested, 0.086% active;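 active = mean inhibition across replicates of 30% or more, regardless of how many single replicates reach that level; inconclusive = mean under 30% yet at least half of replicates reach 30%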;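 note: positive control wells lacked labelled fibronectin entirely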
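Measured by – fluorescence 485/525 nm · System – AH1F fibroblast monolayer, labelled fibronectin deposition · Amount – 10000 cells per well · Buffer or medium – serum-reduced DMEM (2% serum) · Doses – single dose, pinned · Also added – fluorescent fibronectin at 24 nM final · Schedule – 1 h cell attachment, overnight exposure to compound and label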
PAX8 inh HTS = PAX8 transcriptional activity inhibition; RMG-I TPO-luciferase reporter, SteadyGlo, 24 h; inhibition, % at 12.6 µM; 360,000 tested, 1.2% active;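 active = mean replicate inhibition at least 60% with every replicate also reaching 60%; inconclusive = only one of the two criteria is met; inactive = mean below 60% and not all replicates reaching 60%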;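 note: luciferase light reporting Pax8 driven TPO promoter activity; plate controls were median of neutral control wells for no effect and mitoxantrone controls for full effect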
Shn3 inh set2 = inhibitors of Schnurri-3 3'UTR reporter in osteoblasts | Clone20 osteoblast Shn3 3'UTR firefly luciferase, 24 h | inhibition, % at 12.5 µM | 360,000 tested, 0.52% active | AID 588674;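 active = mean inhibition of at least 75% with every replicate also reaching 75%; inconclusive = mean inhibition at least 75% but some replicate below; inactive = mean inhibition below 75%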;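 note: 0% = median of neutral control wells and 100% = pilot-screen positive control compound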
EWS-Fli inh = inhibitors of EWS/Fli oncoprotein transcriptional activity; AID 651661; 350,000 tested, 0.67% active; inhibition, % at 12.6 µM; A673 NR0B1-luciferase reporter, viability-normalised;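 active = mean inhibition of at least 50% after viability correction, with every replicate also passing that limit; inconclusive = mean reaches 50% but only one of two replicates passes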;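 note: firefly luciferase signal divided by Alamar Blue viability fluorescence both relative to DMSO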
LMP1 NFkB inh = reduces LMP1-driven NF-kappaB luciferase signal. LMP1-induced NF-kappaB luciferase reporter cells, luminescence. inhibition, % at 12.5 µM. 350,000 tested, 0.69% active. AID 504558; in the data active = inhibition above about 41%; inconclusive = no clear call, values can overlap the other calls;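 note: 0% = neutral control wells and 100% = reference inhibitor control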
* hit, by the source's call; ? = inconclusive; · = no result given. In the library only some 2.1% were active in any assay of this set; here they are far more common.

SMILES	aSyn 5UTR inh	FN deposit inh	PAX8 inh HTS	Shn3 inh set2	EWS-Fli inh	LMP1 NFkB inh
CCOc1ccccc1Nc1cc(C)nc2ccc(C)cc12	31	-1	13	39	20	-10
COCCNC(=O)C[C@H]1CC[C@@H](NC(=O)NC2CCCC2)[C@@H](CO)O1	·	1	5	·	7	·
COCC#Cc1ccc([C@@H]2[C@@H](C#N)N(C(=O)NC3CCCC3)[C@@H]2CO)cc1	·	-1	9	·	-6	·
O=C1CN(Cc2ccc(F)cc2)C[C@@H]2[C@@H](c3ccc(Br)cc3)[C@@H](CO)N12	·	·	73*	·	4	·
CCOc1ccc(NC(=O)c2cnsn2)cc1	·	·	·	10	·	56*
Oc1c(CN2CCCCC2)cc(Br)c2cccnc12	112*	·	·	56	·	72*
O=C(Oc1c(CN2CCOCC2)cc(Cl)c2cccnc12)c1ccccc1F	106*	·	50	40	31	1
COc1ccc(S(=O)(=O)N(C)C[C@@H]2OCCCC[C@@H](C)Oc3ccc(NS(=O)(=O)c4ccccc4)cc3C(=O)N([C@@H](C)CO)C[C@@H]2C)cc1	·	1	-2	·	-2	·
Cc1ccc(S(=O)(=O)N[C@H]2CC[C@H](CCn3cc(-c4cccc(F)c4)nn3)O[C@@H]2CO)cc1	·	8	34	·	28	·
CCOc1ccc(CCN2C(=S)N([C@@H](CC(C)C)CN3CCCC3CN3C(=S)NC[C@@H]3Cc3ccc(O)cc3)C[C@@H]2Cc2ccccc2)cc1 (stereo partly specified)	·	·	0	41	16	21
CC(=NNC(=S)N1CCCC1)c1ccccn1	·	3	50	82	46	57*
CC(C)CC(=O)NC(=S)NNC(=O)c1ccc([N+](=O)[O-])cc1	1	-1	1	3	·	5
COc1ccc2c(c1)sc1nc(-c3ccccc3)cn12	105*	·	·	?	·	80*
O=C(N/N=C/c1c(O)ccc2ccccc12)c1ccc(Br)o1	106*	·	60	83	·	61*
C[C@H](CO)N1C[C@H](C)[C@@H](CN(C)Cc2ccc(C(F)(F)F)cc2)Oc2ccc(NC(=O)C3CC3)cc2CC1=O	·	·	23	·	5	·
CN1CCN(C(=O)C[C@H]2C=C[C@H](NC(=O)Nc3ccccc3F)[C@@H](CO)O2)CC1	·	4	-17	·	4	·
Cc1ccc(S(=O)(=O)N(C)C[C@H]2Oc3c(NC(=O)Nc4ccc5c(c4)OCO5)cccc3C(=O)N([C@H](C)CO)C[C@@H]2C)cc1	·	·	1	·	0	·
CCCCCCCCCCCCCCCC[n+]1ccccc1	·	29	95*	97*	60*	29
C=C1C(=O)C23C(O)C1CCC2C12CCCC(C)(COC(C)=O)C1C(O)C3(O)OC2 (stereo unspecified)	·	29	123*	94*	57*	?
COc1ccc2c3c([nH]c2c1)[C@H](CO)N(C(=O)C1CCCCC1)CC31CN(Cc2nccs2)C1	·	·	·	·	10	·
C[C@@H]1CN([C@@H](C)CO)C(=O)c2cc(NC(=O)NC3CCCCC3)ccc2O[C@@H](C)CCCCO[C@H]1CN(C)Cc1ccc(Cl)c(Cl)c1	·	·	?	·	2	·
N=c1n(Cc2ccccc2)c2ccccc2n1CC(O)COc1ccccc1 (stereo unspecified)	13	·	10	89*	·	-18
CCN(CC)c1ccc(C(=O)NNC(=O)CCl)cc1	-19	8	-9	32	16	-3
CCOc1ccccc1C1C2=C(COC2=O)Nc2cc3c(cc21)OCO3 (stereo unspecified)	117*	5	88*	35	47	0
COc1ccccc1-c1ccc([C@@H]2[C@@H](C#N)N(C(=O)C3CC3)[C@@H]2CO)cc1	·	-1	-4	·	5	·
SMILES	aSyn 5UTR inh	FN deposit inh	PAX8 inh HTS	Shn3 inh set2	EWS-Fli inh	LMP1 NFkB inh
CCn1c(/C=C/c2c(C)n(CC)c3ccccc23)nc2ccccc2c1=O	13	-5	72*	0	-15	-14
COc1cc(OC)cc(C(=O)N[C@H](C(=O)OCC(=O)c2ccc(C)c([N+](=O)[O-])c2)C(C)C)c1	·	-7	-14	-10	-6	84*
N#CC1=C(N)Oc2c(ccc3cccnc23)C1c1ccccc1 (stereo unspecified)	29	36*	26	69	59*	9
CCCC(=O)Nc1ccc2c(c1)OC[C@@H](C)N(CC1CCOCC1)C[C@@H](C)[C@@H](OC)CN(C)C2=O	·	-2	0	·	6	·
COc1ccc(C(O)c2nc(-c3cccc(C(F)(F)F)c3)cs2)cc1 (stereo unspecified)	·	-5	2	5	-5	·
Cc1ccc(C2(CC(=O)Nc3nccs3)CCOC(C(C)C)C2)cc1 (stereo unspecified)	2	1	7	-1	·	-4
Cc1cc(C2=NNC(=NC3CC3)SC2)c(C)n1-c1ccccc1	95*	6	77*	94*	89*	74*
C[C@@H]1CCCCO[C@H](CN(C)S(=O)(=O)c2ccccc2)[C@@H](C)CN([C@H](C)CO)C(=O)c2cc(NS(=O)(=O)c3cn(C)cn3)ccc2O1	·	8	2	·	-8	·
O=C(NCCc1ccccc1)c1ccc2nccnc2c1	63*	-12	-3	-21	35	50*
NC(CO)c1csc(NC(=O)Nc2ccccc2Cc2ccccc2)n1 (stereo unspecified)	·	1	-8	4	0	·
CC(=O)c1ccc(S(=O)(=O)Nc2cccc(-c3ccc4nncn4n3)c2)cc1	12	1	9	7	·	58*
CC1CCCN(S(=O)(=O)c2ccc(C(=O)Nc3nnc(-c4ccccc4Cl)o3)cc2)C1 (stereo unspecified)	78*	·	·	60	·	37
COc1ccc(S(=O)(=O)Nc2ccc3c(c2)CC(=O)N([C@@H](C)CO)C[C@H](C)[C@H](CN(C)S(=O)(=O)c2ccc(C)cc2)O3)cc1	·	·	72*	·	-16	·
CO[C@H]1CN(C)C(=O)c2ccc(NC(C)=O)cc2OC[C@@H](C)N(C(=O)Cc2ccccn2)C[C@@H]1C	·	-1	·	·	1	·
COc1ccc(/C=C/C(=O)c2cc(Cl)cc(Cl)c2O)c(OC)c1	-10	-7	20	-17	-10	12
Cc1c(Cl)cccc1NC(=S)N=Nc1c(O)n(CN2CCOCC2)c2ccccc12	64*	·	·	42	·	29
COc1ccc2c3c(n(C)c2c1)[C@@H](CO)N(Cc1ccc(Cl)cc1)CC31CCN(C(=O)NC(C)C)CC1	·	·	-5	·	9	·
C[C@H]1CCCCO[C@H](CN(C)C(=O)Nc2ccc(C(F)(F)F)cc2)[C@@H](C)CN([C@@H](C)CO)C(=O)c2cc(NS(=O)(=O)c3cccs3)ccc2O1	·	2	79*	·	20	·
Cc1ccc(NC(=O)N2CCc3ccccc32)cc1	-18	-1	-102	-7	·	-16
Cc1cc(C(=O)N/N=C/c2cc(Br)ccc2OC(=O)c2ccccc2Cl)n[nH]1	?	-2	13	90*	1	27
O=C(c1cc2nc(-c3cccs3)cc(C(F)(F)F)n2n1)N1CCCc2ccccc21	-23	-13	-2	-47	·	17
CCS(=O)(=O)N1Cc2cc(C(=O)NCC3CC3)nc(-c3cccc(-c4cccnc4)c3)c2[C@H]1CCO	·	10	18	·	2	·
